Results of several laboratories.
Protocols differ between the studies behind these lines.
Target: Serine/threonine-protein kinase 24 (STK24, Homo sapiens, UniProt Q9Y6E0)

Compound | assay | system | conditions | quantity | result
CCN1CCN(Cc2ccc(NC(=O)c3ccc(C)c(/C=C/c4cnc5[nH]ccc5c4OC)c3)cc2C(F)(F)F)CC1 | target engagement in cells, inhibitor, chemoproteomics | A-375 | 0.5 µM | inhibition | -36.9%
O=C1CCc2cc(Nc3cc(OC4CCOCC4)c([N+](=O)[O-])cc3Cl)ccc2N1 | cell-free assay, competition with immobilised ligand | – | 1 µM | remaining binding | 97%
O=C(Nc1cnn(-c2csc(C(=O)NC3COC3)c2)c1)Nc1ccccc1Cl | enzyme activity, inhibitor | – | 5 µM | remaining activity | 113%
CNC(=O)c1cc(Oc2ccc(NC(=O)Nc3ccc(Cl)c(C(F)(F)F)c3)cc2)ccn1 | enzyme activity, inhibitor | – | 10 µM | inhibition | -46%
O=C(Nc1cnn(-c2csc(C(=O)NC3COC3)c2)c1)Nc1c(F)cccc1Cl | enzyme activity, inhibitor | – | 5 µM | remaining activity | 81.6%
CCN(CC)CCNC(=O)c1c(C)[nH]c(/C=C2\C(=O)Nc3ccc(F)cc32)c1C | cell-free assay | – | 0.5 µM | remaining signal | 39.7%
COc1cccc2c(NCc3ccccc3)nc(-n3c(N)nc4ccccc43)nc12 | target engagement in cells, inhibitor, chemoproteomics | – | 20 mM | inhibition | -9.9%
Cn1c2c(c3ccc(Cl)c(Cl)c31)C(C#N)C1(CCCC1)NC2=O (stereo not drawn) | thermal stability, DSF | – | 10 µM | ΔTm | 0.8 °C
COc1cc2ncnc(Nc3ccc(Oc4ccccc4)c(C)c3C)c2cc1OC | enzyme activity, inhibitor | – | 1 µM | inhibition | 10%
COc1cc2ncnc(Nc3ccc(F)c(Cl)c3)c2cc1OCCCN1CCOCC1 | cell-free assay | – | 0.5 µM | remaining signal | 102%
Cn1c2c(c3ccc(Cl)c(Cl)c31)C(C#N)C1(CCNCC1)NC2=O (racemic) | thermal stability, DSF | – | 10 µM | ΔTm | -0.7 °C
Cn1cncc1C1=CN(c2ncnc3[nH]cnc23)CCS1 | enzyme activity, inhibitor, radiometric | – | 2 µM | inhibition | -15.6%
CCCCNc1ncc2c(-c3ccc(F)cc3)nn(C[C@H]3CC[C@H](N)CC3)c2n1 | target engagement in cells, inhibitor, chemoproteomics | – | 20 mM | inhibition | 8.3%
Cn1c2c(Cl)c(Cl)ccc2c2cc(N)[nH]c(=O)c21 | thermal stability, DSF | – | 10 µM | ΔTm | 0.6 °C
CC(C)(C)c1nc(-c2cccc(NS(=O)(=O)c3c(F)cccc3F)c2F)c(-c2ccnc(N)n2)s1 | enzyme activity, inhibitor, radiometric | – | 1 µM | remaining activity | 14%
CCCS(=O)(=O)Nc1ccc(F)c(C(=O)c2c[nH]c3ncc(-c4ccc(Cl)cc4)cc23)c1F | enzyme activity, inhibitor | – | 1 µM | inhibition | < 20%
O=C(Nc1cccnn1)N1CCC(=Cc2cccc(Oc3ccc(C(F)(F)F)cn3)c2)CC1 | cell-free assay, competition with immobilised ligand | – | 1 µM | remaining binding | 100%

Compound | assay | system | conditions | quantity | result
O=C1NC(=O)c2cc(Nc3ccc(F)cc3)c(Nc3ccc(F)cc3)cc21 | cell-free assay | – | 0.5 µM | remaining signal | 93.7%
CN1CCC2(CC1)NC(=O)c1c(c3ccc(Cl)c(Cl)c3n1C)C2C#N (racemic) | thermal stability, DSF | – | 10 µM | ΔTm | -0.6 °C
Cc1ccc(Nc2nccc(N(C)c3ccc4c(C)n(C)nc4c3)n2)cc1S(N)(=O)=O | enzyme activity, inhibitor | – | 10 µM | inhibition | -24%
CC/C(=N\NC(=O)NCc1cccc(O)c1)c1ccc(O)c(C)c1O | enzyme activity, inhibitor | – | 0.1 µM | inhibition | 4.3%
CC1=C(C#N)C(c2ccc3c(c2)c(NC(=O)c2ccccc2C)nn3C)C(C#N)=C(C)N1 | cell-free assay, competition with immobilised ligand | – | 1 µM | remaining binding | 100%
Cc1cnc(NC2CCOCC2)nc1-n1cnc(C(=O)NC(CN)c2cc(F)cc(Cl)c2)c1 (stereo not drawn) | enzyme activity, inhibitor, radiometric | – | 1 µM | remaining activity | 32%
Nc1c(C(=O)NCc2ccc(C(=O)NCCCC3CCCCC3)cc2)cnn1-c1ccccc1 | cell-free assay, competition with immobilised ligand | – | 0.1 µM | remaining binding | 91%
COc1cc(Nc2cnc(C#N)c(O[C@H](C)CN(C)C)n2)ncc1-c1cnn(C)c1 | enzyme activity, inhibitor, radiometric | – | 1 µM | remaining activity | 89%
O=C(N[C@H]1CCCCC/C=C\C2C[C@@]2(C(=O)O)NC(=O)[C@@H]2C[C@@H](Oc3ccncc3)CN2C1=O)OC1CCCC1 (stereo partly drawn) | binding, competition with immobilised ligand | – | 1 µM | remaining binding | 81%
CC(C)(O)[C@H]1CC[C@H](Nc2ccc3ncc(-c4cccc(C(F)(F)F)c4)n3n2)CC1 | enzyme activity, inhibitor | – | 1 µM | remaining activity | 96.1%
CN(C)c1ncnc(-c2ccc3nc(Nc4cc(CN5CCN(C(=O)CC(F)(F)F)CC5)ccn4)[nH]c3c2)c1Cl | cell-free assay, competition with immobilised ligand | – | 1 µM | remaining binding | 90%
CCN1CCN(Cc2ccc(NC(=O)c3ccc(C)c(Oc4ccnc5[nH]ccc45)c3)cc2C(F)(F)F)CC1 | target engagement in cells, inhibitor, chemoproteomics | A-375 | 50 nM | inhibition | -10.7%
O=C(O)c1cc(-c2ccc(C3CCNCC3)cc2)c2ccc(-c3ccc(C(F)(F)F)cc3)cc2c1 | cell-free assay, competition with immobilised ligand | – | 1 µM | remaining binding | 100%
COc1cc(-c2cc(-c3ccc(N4CCNCC4)cc3)cnc2C)cc(OC)c1OC | enzyme activity, inhibitor | – | 1 µM | inhibition | 4%
O=C(Nc1ccc(Oc2ccc(F)cc2)cc1)N1CCc2ncccc2[C@H]1c1ccc(F)cc1 | cell-free assay, competition with immobilised ligand | – | 1 µM | remaining binding | 93%
Oc1ccc(-c2nc(-c3ccncc3)c(-c3ccc(F)cc3)[nH]2)cc1 | cell-free assay | – | 0.5 µM | remaining signal | 95.2%
